Reference: the RNAGym collection of RNA variant scans (doi:10.1002/anie.201605470)

B1: Osa-1-4 twister ribozyme (parent)
chain: CCGCCUAACACUGCCAAUGCCGGUCCCAAGCCCGGAUAAAAGUGGAGGGGGCGG

Variants of: B1
Assay: self-cleavage, relative activity (ratio to wild type); higher = more cleavage; co-transcriptional
Procedure, shortened: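 A DNA template for a 54-nucleotide Oryza sativa twister ribozyme was synthesised with 97 % wild-type base and 1 % of each other base at the 48 positions downstream of the cleavage site. It was transcribed in vitro for 2 h at 37 °C, allowing co-transcriptional self-cleavage, then reverse-transcribed with a template-switching oligonucleotide, PCR-amplified and deep-sequenced. Cleavage status was scored from reads with or without upstream sequence. Relative activity is fraction cleaved normalised to wild type.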

Variant | self-cleavage
C25U G23A | 0.11
C25U G23U | 0.05
C25G G35C | 0.05
C25G G35A | 0.12
C25G G35U | 0.07
C26A G23C | 0.01
C26A G23A | 0.04
C26A G23U | 0.02
C26A C33A | 0.05
C26A C33G | 0.02
C26A C33U | 0.04
C25A C32U | 0.04
C25A C32A | 0.08
C25A C32G | 0.05
C25A G35U | 0.09
C25A G35C | 0.05
C25A G35A | 0.18
C26A G30C | 0.02
C26A G30U | 0.01
C26A G30A | 0.01
C26A G48C | 0.1
C26A G48A | 0.03
C26A G48U | 0.7
C25G U37C | 0.12

Variant | self-cleavage
C25G U37A | 0.12
C25G U37G | 0.13
C25U G35A | 0.87
C25U G35U | 0.72
C25U G35C | 0.09
C25A G44U | 0.06
C25A G44A | 0.05
C25A G44C | 0.1
C25G G30C | 0.02
C25G G30A | 0.02
C25G G30U | 0.02
C25A G51C | 0.05
C25A G51A | 0.1
C25A G51U | 0.06
C25A U37G | 0.25
C25A U37A | 0.11
C25A U37C | 0.14
C25G G45C | 0.03
C25G G45A | 0.03
C25G G45U | 0.02
C25G G23A | 0.06
C25G G23C | 0.04
C25G G23U | 0.04
C25A G42C | 0.04

Variant | self-cleavage
C25A G42A | 0.06
C25A G42U | 0.03
C25U G48U | 0.04
C25U G48A | 0.07
C25U G48C | 0.06
C25U C26G | 0.08
C25U C26U | 0.21
C25U C26A | 0.04
C25G U12G | 0.04
C25G U12A | 0.06
C25G U12C | 0.05
C26A G22A | 0.07
C26A G22U | 0.05
C26A G22C | 0.02
C25G U18C | 0.13
C25G U18G | 0.18
C25G U18A | 0.08
C25U U37C | 0.95
C25U U37A | 0.74
C25U U37G | 0.96
C26A G19A | 0.04
C26A G19C | 0.02
C26A G19U | 0.03
C25A G30A | 0.02

Variant | self-cleavage
C25A G30C | 0.02
C25A G30U | 0.02
C25U C32U | 0.08
C25U C32A | 0.06
C25U C32G | 0.1
C25G G44C | 0.06
C25G G44U | 0.05
C25G G44A | 0.06
C25U G30C | 0.03
C25U G30A | 0.03
C25U G30U | 0.05
C26A G49C | 0.02
C26A G49U | 0.02
C26A G49A | 0.02
C25G G50A | 0.12
C25G G50C | 0.09
C25G G50U | 0.11
C26A G50C | 0.05
C26A G50A | 0.07
C26A G50U | 0.05
C25A G22C | 0.03
C25A G22A | 0.15
C25A G22U | 0.07
C25A U43G | 0.06

Variant | self-cleavage
C25A U43A | 0.06
C25A U43C | 0.06
C26A G47C | 0.02
C26A G47U | 0.03
C26A G47A | 0.03
C25G G53C | 0.02
C25G G53A | 0.08
C25G G53U | 0.06
C25G C32U | 0.04
C25G C32A | 0.03
C25G C32G | 0.09
C25A | 0.2
C25U | 0.93
C25G | 0.12
C25G G49A | 0.07
C25G G49U | 0.61
C25G G49C | 0.7
C25G G42A | 0.09
C25G G42U | 0.02
C25G G42C | 0.06
C25U U12C | 0.09
C25U U12A | 0.18
C25U U12G | 0.17
C26A G53C | 0.02

Variant | self-cleavage
C26A G53A | 0.06
C26A G53U | 0.04
C25A G53U | 0.05
C25A G53C | 0.03
C25A G53A | 0.09
C25A G13C | 0.02
C25A G13U | 0.02
C25A G13A | 0.03
C26A C52G | 0.08
C26A C52A | 0.08
C26A C52U | 0.07
C25U G22C | 0.07
C25U G22A | 0.74
C25U G22U | 0.47
C25U G50U | 0.52
C25U G50C | 0.23
C25U G50A | 0.87
C26A G45C | 0.02
C26A G45U | 0.02
C26A G45A | 0.02
C25G C33G | 0.04
C25G C33A | 0.03
C25G C33U | 0.06
C25A U12G | 0.06

Variant | self-cleavage
C25A U12C | 0.04
C25A U12A | 0.06
C25G G48U | 0.02
C25G G48A | 0.04
C25G G48C | 0.03
C26A C31G | 0.03
C26A C31A | 0.02
C26A C31U | 0.06
C25A G47A | 0.04
C25A G47C | 0.03
C25A G47U | 0.04
C25A G50C | 0.27
C25A G50U | 0.42
C25A G50A | 0.59
C25U G34C | 0.5
C25U G34U | 0.77
C25U G34A | 0.85
C25U C9U | 0.33
C25U C9G | 0.18
C25U C9A | 0.23
C26A G51A | 0.06
C26A G51U | 0.04
C26A G51C | 0.02
